Consider one molecule from ChEMBL document CHEMBL1649314, “Experimental murine scedosporiosis: histopathology and azole treatment” (2010).

The source made the active and inactive calls. The calls are words filed in the database; no cut-off is given here.

Format in all cases: functional, organism-based
Experiment [1] deals with Scedosporium aurantiacum. In words: Antifungal activity against Scedosporium aurantiacum CBS 116910 infected in immunosuppressed OF1 mouse assessed as reduction in kidney fungal burden at 10 mg/kg, po BID administered 24 hrs postinfection for 10 days measured after 20 days. On the set-up: dose 10 mg/kg.
For experiment [2], the system named is Scedosporium apiospermum. In words: Antifungal activity against Scedosporium apiospermum IHEM 14464 infected in immunosuppressed OF1 mouse assessed as prolonged survival of mouse at 10 mg/kg, po BID administered 24 hrs postinfection for 10 days measured after 20 days. On the set-up: dose 10 mg/kg. The procedure, abridged:
(§1)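 Male OF1 mice, groups of 10, immunosuppressed 1 day before infection with cyclophosphamide 200 mg/kg i.p. plus 5-fluorouracil 150 mg/kg i.v. Infected i.v. via tail vein with 1 × 10^4 CFU in 0.2 ml saline. Oral treatment began 24 h post-challenge for 10 days. Mice checked daily for 20 days. Survival by Kaplan-Meier, compared by log rank test.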

The test system of experiment [3] is Scedosporium aurantiacum. Description: Antifungal activity against Scedosporium aurantiacum IHEM 15458 infected in immunosuppressed OF1 mouse assessed as reduction in kidney fungal burden at 20 mg/kg, po BID administered 24 hrs postinfection for 10 days measured after 20 days. On the set-up: dose 20 mg/kg.
Experiment [4] has as its system Scedosporium apiospermum. Description: Antifungal activity against Scedosporium apiospermum IHEM 14464 infected in immunosuppressed OF1 mouse assessed as reduction in brain fungal burden at 20 mg/kg, po BID administered 24 hrs postinfection for 10 days measured after 20 days. On the set-up: dose 20 mg/kg.
For experiment [5], the system named is Scedosporium boydii. In words: Antifungal activity against Scedosporium boydii FMR 6694 infected in immunosuppressed OF1 mouse assessed as reduction in brain fungal burden at 40 mg/kg, po BID administered 24 hrs postinfection for 10 days measured after 20 days. Also noted: dose 40 mg/kg.
For experiment [6], the system named is Scedosporium apiospermum. In words: Antifungal activity against Scedosporium apiospermum IHEM 14464 infected in immunosuppressed OF1 mouse assessed as reduction in brain fungal burden at 40 mg/kg, po BID administered 24 hrs postinfection for 10 days measured after 20 days. Also noted: dose 40 mg/kg.
Experiment [7] can be described thus: Antifungal activity against Scedosporium aurantiacum CBS 116910 infected in immunosuppressed OF1 mouse assessed as prolonged survival of mouse at 20 mg/kg, po BID administered 24 hrs postinfection for 10 days measured after 20 days. Also noted: dose 20 mg/kg. The procedure, abridged:
as §1

The test system of experiment [8] is Scedosporium boydii. In words: Antifungal activity against Scedosporium boydii FMR 6694 infected in immunosuppressed OF1 mouse assessed as reduction in kidney fungal burden at 10 mg/kg, po BID administered 24 hrs postinfection for 10 days measured after 20 days. Also noted: dose 10 mg/kg.
Experiment [9] deals with Scedosporium apiospermum. In words: Antifungal activity against Scedosporium apiospermum CBS 117407 infected in immunosuppressed OF1 mouse assessed as reduction in kidney fungal burden at 10 mg/kg, po BID administered 24 hrs postinfection for 10 days measured after 20 days. Also noted: dose 10 mg/kg.
Experiment [10] relates to Scedosporium apiospermum. Description: Antifungal activity against Scedosporium apiospermum CBS 117407 infected in immunosuppressed OF1 mouse assessed as prolonged survival of mouse at 10 mg/kg, po BID administered 24 hrs postinfection for 10 days measured after 20 days. On the set-up: dose 10 mg/kg. The procedure, abridged:
as §1

Experiment [11] has as its system Scedosporium boydii. In words: Antifungal activity against Scedosporium boydii FMR 8627 infected in immunosuppressed OF1 mouse assessed as reduction in brain fungal burden at 40 mg/kg, po BID administered 24 hrs postinfection for 10 days measured after 20 days. Also noted: dose 40 mg/kg.
Experiment [12] has as its system Scedosporium apiospermum. Description: Antifungal activity against Scedosporium apiospermum CBS 117407 infected in immunosuppressed OF1 mouse assessed as prolonged survival of mouse at 20 mg/kg, po BID administered 24 hrs postinfection for 10 days measured after 20 days. Also noted: dose 20 mg/kg. The procedure, abridged:
as §1

Experiment [13] has as its system Scedosporium aurantiacum. In words: Antifungal activity against Scedosporium aurantiacum CBS 116910 infected in immunosuppressed OF1 mouse assessed as reduction in brain fungal burden at 20 mg/kg, po BID administered 24 hrs postinfection for 10 days measured after 20 days. Also noted: dose 20 mg/kg.

Regarding `CC[C@@H]([C@H](C)O)n1ncn(-c2ccc(N3CCN(c4ccc(OC[C@@H]5CO[C@@](Cn6cncn6)(c6ccc(F)cc6F)C5)cc4)CC3)cc2)c1=O` [POSACONAZOLE], the outcome (with Scedosporium aurantiacum [1]; in the experiment with Scedosporium apiospermum [2]; with Scedosporium aurantiacum [3]; in the experiment on Scedosporium apiospermum [4]; with Scedosporium apiospermum [6]; in [7]) was Active. Further, the result in the experiment with Scedosporium apiospermum [9], with Scedosporium apiospermum [10], with Scedosporium boydii [11], in the experiment on Scedosporium apiospermum [12] and with Scedosporium aurantiacum [13] was Active. Moreover, the outcome in the experiment on Scedosporium boydii [5] and in the experiment with Scedosporium boydii [8] was inactive.
